According to paper PMC8416640 (Biochemistry and Biophysics Reports, 2021):

Legend:
[1] = target: ccT2R201 (Cyprinus carpio, UniProt A0A2Z6FB59); type: cell-based, common carp (Cyprinus carpio); settings: for response of ccT2R201 in screening of bitter compounds: single screening concentration per compound, vs control buffer
Summary of the method: (§1)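 Transient co-transfection of HEK293T cells with a pEAK10 vector carrying the carp receptor (cloned from lip cDNA or head genomic DNA) with an N-terminal sst tag (first 45 residues of rat somatostatin receptor 3), human Gα16gust44 and mt-apoclytin-II. Cells were exposed to each bitter test compound at one fixed screening concentration. Luminescence was read as area under the curve in RLU. More than three independent experiments were run in duplicate or triplicate, with paired t-tests.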

[2] = target: ccT2R200-2 (Cyprinus carpio, UniProt A0A2Z6FB19); type: cell-based, common carp (Cyprinus carpio); settings: for response of ccT2R200-2 in screening of bitter compounds: single screening concentration per compound, vs control buffer
Chain of ccT2R200-2 (A0A2Z6FB19 1-321): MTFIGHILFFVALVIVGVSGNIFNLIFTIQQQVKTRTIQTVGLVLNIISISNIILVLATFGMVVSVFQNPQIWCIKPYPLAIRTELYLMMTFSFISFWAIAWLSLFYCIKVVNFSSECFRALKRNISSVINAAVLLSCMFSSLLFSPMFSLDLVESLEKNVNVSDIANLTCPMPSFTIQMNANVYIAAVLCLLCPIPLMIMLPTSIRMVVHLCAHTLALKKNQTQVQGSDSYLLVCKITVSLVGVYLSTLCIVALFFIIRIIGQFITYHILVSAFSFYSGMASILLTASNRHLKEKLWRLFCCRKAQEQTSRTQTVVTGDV

[3] = system: ccT2R203-1; type: cell-based, common carp (Cyprinus carpio); settings: for response of ccT2R203-1 in screening of bitter compounds: single screening concentration per compound, vs control buffer
[4] = target: ccT2R200-1 (Cyprinus carpio, UniProt A0A2Z6FB23); type: cell-based, common carp (Cyprinus carpio); settings: for response of ccT2R200-1 in screening of bitter compounds: single screening concentration per compound, vs control buffer
Chain of ccT2R200-1 (A0A2Z6FB23 1-321): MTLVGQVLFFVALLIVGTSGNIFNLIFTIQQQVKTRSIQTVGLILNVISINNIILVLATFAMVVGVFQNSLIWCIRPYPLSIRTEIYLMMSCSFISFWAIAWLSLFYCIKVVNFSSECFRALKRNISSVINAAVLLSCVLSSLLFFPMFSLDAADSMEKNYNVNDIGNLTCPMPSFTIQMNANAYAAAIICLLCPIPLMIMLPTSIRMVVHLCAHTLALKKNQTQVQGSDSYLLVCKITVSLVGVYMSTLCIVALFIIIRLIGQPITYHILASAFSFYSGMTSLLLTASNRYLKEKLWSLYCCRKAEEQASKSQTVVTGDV

[5] = system: ccT2R202-2; type: cell-based, common carp (Cyprinus carpio); settings: single screening concentration per compound, vs control buffer
Summary of the method: as §1

[6] = system: drT2R3a; settings: approximate, one range for four receptors; cited from earlier work
[7] = system: drT2R1; settings: drT2R1, approximate, one range for four receptors; cited from earlier work
[8] = system: lcT2R01; settings: lcT2R01, approximate, one range for four receptors; cited from earlier work
[9] = system: mfT2R1; settings: mfT2R1, approximate, one range for four receptors; cited from earlier work
[10] = system: drT2R4; settings: zebrafish receptor; cited from earlier work
[11] = system: ccT2R202-1; type: cell-based, common carp (Cyprinus carpio); settings: single screening concentration per compound, vs control buffer
Summary of the method: as §1

Chain of ccT2R201 (A0A2Z6FB59 1-327): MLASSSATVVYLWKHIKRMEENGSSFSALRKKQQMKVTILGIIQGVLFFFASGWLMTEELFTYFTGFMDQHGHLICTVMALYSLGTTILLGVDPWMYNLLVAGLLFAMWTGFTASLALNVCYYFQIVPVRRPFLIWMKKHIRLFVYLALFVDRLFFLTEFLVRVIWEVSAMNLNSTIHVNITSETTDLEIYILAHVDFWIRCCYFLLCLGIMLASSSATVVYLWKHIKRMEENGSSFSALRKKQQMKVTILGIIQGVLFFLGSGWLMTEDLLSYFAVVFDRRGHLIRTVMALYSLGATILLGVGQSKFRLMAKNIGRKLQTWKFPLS

Compound | response of ccT2R201 in screening of bitter compounds [1] | response of ccT2R203-1 in screening of bitter compounds [3] | response of ccT2R200-1 in screening of bitter compounds [4] | other results
OCc1ccccc1O[C@@H]1O[C@H](CO)[C@@H](O)[C@H](O)[C@H]1O [D-(−)-salicin] | weakly responded |  |  | 
CCCc1cc(=O)[nH]c(=S)[nH]1 [PROP] | strongly activated | strongly activated | weakly responded | response of ccT2R200-2 in screening of bitter compounds [2]: strongly activated
CC1=C[C@H]2[C@H]3[C@H](C(C)=C4[C@H]5OC(=O)[C@@H](C)[C@@H]5CC[C@](C)(O)[C@@H]43)[C@@]13[C@@H]2[C@@](C)(O)CC[C@H]1[C@H](C)C(=O)O[C@@H]13 [absinthin] |  | weakly responded | weakly responded | response of ccT2R200-2 in screening of bitter compounds [2]: weakly responded
C=C1CC[C@@H]2[C@](C)(CO)[C@H](O)CC[C@@]2(C)[C@@H]1C/C=C1/C(=O)OC[C@H]1O [andrographolide] |  | weakly responded | strongly activated | EC50 [2]: 335 ± 38 µM; response of ccT2R200-2 in screening of bitter compounds [2]: strongly activated; EC50 [4]: 182 ± 7 µM; response of ccT2R202-2 in screening of bitter compounds [5]: weakly activated
O=C(N[C@H](CO)[C@H](O)c1ccc([N+](=O)[O-])cc1)C(Cl)Cl [chloramphenicol] | weakly responded |  |  | 
COc1cc2c(c(OC)c1OC)-c1ccc(OC)c(=O)cc1[C@@H](NC(C)=O)CC2 [colchicine] | weakly responded |  |  | 
O=C(O)c1cc(=O)c2c(OCC(O)COc3cccc4oc(C(=O)O)cc(=O)c34)cccc2o1 [cromolyne] |  |  | weakly responded | 
CC[N+](CC)(CC(=O)Nc1c(C)cccc1C)Cc1ccccc1 [denatonium benzoate] | weakly responded |  |  | EC50 [6]: 300 to 3000 µM; EC50 [7]: 300 to 3000 µM; EC50 [1]: 44 ± 5 µM; EC50 [8]: 300 to 3000 µM; EC50 [9]: 300 to 3000 µM
CN(C)C=S [dimethyl-thioformamide] |  | weakly responded | weakly responded | 
CNC(N)=S [methylthiourea] |  | weakly responded |  | 
C=C(C)[C@@H]1[C@H]2OC(=O)[C@@H]1[C@]1(O)C[C@H]3O[C@]34C(=O)O[C@H]2[C@]14C [picrotoxinin] |  | strongly activated | strongly activated | response of ccT2R200-2 in screening of bitter compounds [2]: strongly activated; EC50 ([3]; ccT2R203-1, dose-response with seven concentrations, HEK293T, luminescence AUC): 425 ± 99 µM; EC50 [4]: 510 ± 26 µM; response of drT2R4 [10]: does not respond
O=C1C[C@@H]2OCC=C3CN4CC[C@]56c7ccccc7N1[C@H]5[C@H]2[C@H]3C[C@H]46 [strychinine] |  |  | weakly responded | response of ccT2R202-1 in screening of bitter compounds [11]: weakly activated
CC(C)[C@]12CC(=O)[C@H](C)[C@H]1C2 [α-thujon] |  |  | weakly responded | 
amarogentin | strongly activated |  | strongly activated | 
